According to ChEMBL document CHEMBL2146438, “Radiolabeled cyclosaligenyl monophosphates of 5-iodo-2'-deoxyuridine, 5-iodo-3'-fluoro-2',3'-dideoxyuridine, and 3'-fluorothymidine for molecular radiotherapy of cancer: synthesis and biological evaluation” (J Med Chem, 2012):
Activity calls are given as the source filed them. The rule behind the calls is not given here.

Tests used:
Cholinesterase = Cholinesterase (Homo sapiens, UniProt P06276); assay: Inhibition of human BChE after 30 mins by microplate reader method
[1] = Chemical stability of the compound in phosphate buffer at pH 7.3; type: physicochemical
[2] = Half life of the compound in phosphate buffer at pH 7.3; type: physicochemical
[3] = Cytotoxicity against human LS 174T cells assessed as colony formation at 114.5 kBq/mL incubated for 4 hrs measured after 21 days by clonogenic assay; type: functional, LS174T
How it was run: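 LS 174T cells exposed 4 h to 114.5 kBq/mL 125I agent, cultured 24 h in nonradioactive medium, then harvested and plated; colonies counted after 21 days; surviving fraction = treated colonies / untreated control colonies.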

[4] = Cellular uptake in human OVCAR3 cell cytoplasm assessed as per 10^3 cells after 1 hr by gamma counting; type: ADME, cell-based; conditions: ovcar-3, 1 h
How it was run: (§1)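 OVCAR-3 cells incubated 1 h with 55.5 (0.04) kBq/mL 125I-labelled agent (diastereomer mixtures or resolved slow isomers); fractionated either immediately or after 24 h further growth in fresh nonradioactive medium; 125I in cytoplasm and nucleus counted as cpm/10^3 cells with std dev.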

[5] = Cellular uptake in human OVCAR3 cell cytoplasm assessed as per 10^3 cells after 24 hrs by gamma counting; type: ADME, cell-based; conditions: ovcar-3, 24 h; how it was run: as §1
[6] = Cellular uptake in human OVCAR3 cell nucleus assessed as per 10^3 cells after 1 hr by gamma counting; type: ADME, cell-based; conditions: ovcar-3, 1 h; how it was run: as §1
[7] = Cellular uptake in human OVCAR3 cell nucleus assessed as per 10^3 cells after 24 hrs by gamma counting; type: ADME, cell-based; conditions: ovcar-3, 24 h; how it was run: as §1
LS174T [8] = assay: Cytotoxicity against human LS 174T cells assessed as colony formation at 185 kBq/mL after 4 hrs by clonogenic assay relative to control; type: functional, cell-based; conditions: tested as the 125I-labelled form
How it was run: (§2)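 LS 174T cells exposed 4 h to 185 kBq/mL 125I agent, harvested immediately and plated for clonogenic survival (relative to untreated controls); 125I retained in nuclear DNA measured as mBq/cell.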

LS174T [9] = assay: Cytotoxicity against human LS 174T cells assessed as incorporation of radioisotope at 185 kBq/mL after 4 hrs by gamma counting; type: functional, cell-based; conditions: tested as the 125I-labelled form; how it was run: as §2
[10] = Cellular uptake in human OVCAR3 cytoplasm at 55.5 kBq/mL incubated for 1 hr followed by compound wash out measured after 24 hrs by gamma counting; type: ADME, cell-based; conditions: ovcar-3, 1 h; how it was run: as §1
Nucleic Acid [11] = assay: Binding affinity to human U87MG cell DNA at 27.3 kBq/mL incubated for 24 hrs followed by compound wash out measured after 144 hrs by gamma counting; type: nucleic-acid assay; conditions: U-87MG ATCC, tested as the 125I-labelled form
How it was run: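 U-87 MG cells treated 24 h with 27.3 kBq/mL 125I-labelled agent, then grown a further 144 h in fresh medium; 125I retained in DNA counted.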

Nucleic Acid [12] = assay: Binding affinity to human U87MG cell DNA at 185 kBq/mL after 120 hrs by gamma counting; type: nucleic-acid assay; conditions: U-87MG ATCC, tested as the 125I-labelled form
How it was run: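 U-87 MG glioblastoma cells exposed continuously to 185 kBq/mL 125I-labelled agent for 120 h; DNA isolated and DNA-associated 125I counted.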

Nucleic Acid [13] = assay: Binding affinity to human U87MG cell DNA at 19.6 kBq/mL after 40 hrs by gamma counting; type: nucleic-acid assay; conditions: U-87MG ATCC, tested as the 125I-labelled form
How it was run: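 U-87 MG cells incubated 40 h with 19.6 kBq/mL 125I-labelled agent; 125I in DNA measured (genomic tips DNA isolation), expressed as mBq 125I/cell.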

U-87MG ATCC = assay: Cytotoxicity against human U87MG cells assessed as cell death at 18.5 kBq/mL after 8 weeks by clonogenic assay; type: functional, cell-based; conditions: tested as the 125I-labelled form
How it was run: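 U-87 MG cells treated 24 h with increasing 125I agent concentrations, then grown in fresh medium; colony formation followed up to eight weeks versus vehicle-treated controls.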

Chain of Cholinesterase (P06276 whole entry): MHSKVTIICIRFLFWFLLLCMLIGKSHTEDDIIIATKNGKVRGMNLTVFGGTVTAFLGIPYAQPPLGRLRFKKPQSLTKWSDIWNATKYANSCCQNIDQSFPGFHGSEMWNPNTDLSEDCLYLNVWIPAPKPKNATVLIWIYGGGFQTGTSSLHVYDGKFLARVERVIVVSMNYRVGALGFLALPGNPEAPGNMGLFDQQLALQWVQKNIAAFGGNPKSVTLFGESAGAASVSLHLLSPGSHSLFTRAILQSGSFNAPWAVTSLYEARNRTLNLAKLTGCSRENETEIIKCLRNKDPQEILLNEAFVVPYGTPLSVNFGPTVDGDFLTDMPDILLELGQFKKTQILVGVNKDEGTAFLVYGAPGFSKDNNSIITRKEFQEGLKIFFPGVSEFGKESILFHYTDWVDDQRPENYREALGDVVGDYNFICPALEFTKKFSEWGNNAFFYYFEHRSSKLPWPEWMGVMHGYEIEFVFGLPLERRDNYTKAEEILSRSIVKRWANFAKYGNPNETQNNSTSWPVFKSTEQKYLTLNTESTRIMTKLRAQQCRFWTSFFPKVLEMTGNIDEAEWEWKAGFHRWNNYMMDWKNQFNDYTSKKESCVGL

Cc1cn([C@H]2C[C@H](F)[C@@H](COP3(=O)OCc4c(F)c(C(C)(C)C)cc(C(C)(C)C)c4O3)O2)c(=O)[nH]c1=O (stereo in doubt; form 2)
IC50 (Cholinesterase): 42.6 nM

O=c1[nH]c(=O)n([C@H]2C[C@H](O)[C@@H](COP3(=O)OCc4ccccc4O3)O2)cc1[125I] (stereo in doubt; form 2)
K [1]: 1.52 ×10⁻³ /min | t1/2 [2]: 7.6 h | Activity [3]: 38% | Drug uptake ([4]; 1 h): 14.8 cpm | Drug uptake ([5]; 24 h): 6 cpm | Drug uptake ([6]; 1 h): 4.9 cpm | Drug uptake ([7]; 24 h): 31.3 cpm

CC(C)(C)c1cc(C(C)(C)C)c2c(c1F)COP(=O)(O[C@H]1C[C@H](n3cc(I)c(=O)[nH]c3=O)O[C@@H]1CO)O2 (stereo in doubt; form 1)
K [1]: 7.66 ×10⁻⁴ /min | t1/2 [2]: 15.1 h

Cc1cccc2c1OP(=O)(OC[C@H]1O[C@@H](n3cc(I)c(=O)[nH]c3=O)C[C@@H]1O)OC2 (stereo in doubt; form 2)
IC50 (Cholinesterase): 61.2 nM

Cc1cccc2c1OP(=O)(OC[C@H]1O[C@@H](n3cc(I)c(=O)[nH]c3=O)C[C@@H]1O)OC2 (stereo in doubt; form 4)
Activity (LS174T [8]): Active | Activity (LS174T [9]): Active

Cc1cccc2c1OP(=O)(O[C@H]1C[C@H](n3cc([125I])c(=O)[nH]c3=O)O[C@@H]1CO)OC2 (stereo partly specified)
Drug uptake [4]: 6.2 cpm | Drug uptake [5]: 1.4 cpm | Drug uptake [6]: 2 cpm | Drug uptake [7]: 15.7 cpm

CC(C)(C)c1cc(C(C)(C)C)c2c(c1F)COP(=O)(OC[C@H]1O[C@@H](n3cc([125I])c(=O)[nH]c3=O)C[C@@H]1O)O2 (stereo in doubt; 8b)
Drug uptake ([4]; 1 h): 88.3 cpm | Drug uptake ([5]; 24 h): 3.2 cpm | Drug uptake ([6]; 1 h): 7.9 cpm | Drug uptake ([7]; 24 h): 92.2 cpm | Drug uptake [10]: > 230%

Cc1cccc2c1OP(=O)(OC[C@H]1O[C@@H](n3cc([125I])c(=O)[nH]c3=O)C[C@@H]1O)OC2 (stereo in doubt; 7b)
Drug uptake ([4]; 1 h): 11.7 cpm | Drug uptake ([5]; 24 h): 1.6 cpm | Drug uptake ([6]; 1 h): 4.5 cpm | Drug uptake ([7]; 24 h): 25.9 cpm | Drug uptake [10]: Active

CC(C)(C)c1cc(C(C)(C)C)c2c(c1F)COP(=O)(OC[C@H]1O[C@@H](n3cc(I)c(=O)[nH]c3=O)C[C@@H]1O)O2 (stereo in doubt; form 3)
IC50 (Cholinesterase): 1140 nM

O=c1[nH]c(=O)n([C@H]2C[C@H](O)[C@@H](COP3(=O)OCc4ccccc4O3)O2)cc1I (stereo in doubt; form 4)
Activity (Nucleic Acid [11]): Active | Activity (Nucleic Acid [12]): Active | Activity (Nucleic Acid [13]): Active | Activity (U-87MG ATCC): Active

O=c1[nH]c(=O)n([C@H]2C[C@H](O)[C@@H](COP3(=O)OCc4ccccc4O3)O2)cc1I (stereo in doubt; form 1)
IC50 (Cholinesterase): 1280 nM

Cc1cccc2c1OP(=O)(O[C@H]1C[C@H](n3cc(I)c(=O)[nH]c3=O)O[C@@H]1CO)OC2 (stereo in doubt; form 2)
K [1]: 8.13 ×10⁻⁴ /min | t1/2 [2]: 14.2 h

O=c1[nH]c(=O)n([C@H]2C[C@H](O)[C@@H](COP3(=O)OCc4ccccc4O3)O2)cc1I (stereo in doubt; form 3)
Activity (U-87MG ATCC): Active

Cc1cccc2c1OP(=O)(OC[C@H]1O[C@@H](n3cc(I)c(=O)[nH]c3=O)C[C@@H]1O)OC2 (stereo in doubt; form 3)
Activity (LS174T [9]): Active

Cc1cn([C@H]2C[C@H](O)[C@@H](COP3(=O)OCc4c(F)c(C(C)(C)C)cc(C(C)(C)C)c4O3)O2)c(=O)[nH]c1=O (stereo in doubt; form 2)
IC50 (Cholinesterase): 376 nM

Cc1cn([C@H]2C[C@H](O)[C@@H](COP3(=O)OCc4c(F)c(C(C)(C)C)cc(C(C)(C)C)c4O3)O2)c(=O)[nH]c1=O (stereo in doubt; form 1)
IC50 (Cholinesterase): 23600 nM

CC(C)(C)c1cc(C(C)(C)C)c2c(c1F)COP(=O)(OC[C@H]1O[C@@H](n3cc(I)c(=O)[nH]c3=O)C[C@@H]1O)O2 (stereo in doubt; form 1)
K [1]: 2.41 ×10⁻⁴ /min | t1/2 [2]: 47.9 h
